Measurements from ChEMBL document CHEMBL1132994, “Synthesis and anticonvulsant and neurotoxic properties of substituted N-phenyl derivatives of the phthalimide pharmacophore” (J Med Chem, 2000).
The source made the active and inactive calls. The rule behind the calls is not given here.

Columns and labels:
Rattus norvegicus [1] = assay: Anticonvulsant activity was measured in rats through seizures induced by maximal electroshock (MES) tests by oral administration of drug after 30 minutes.; assay type: functional
How it was run: (§1)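 Rats given a single oral dose of 30 or 50 mg/kg, depending on compound; MES protection scored at 15, 30, 60, 120 and 240 min. Activity graded by fraction of animals protected (0-25%, 25-50%, 50-75%, 75-100%); neurotoxicity monitored at the same time points.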

Rattus norvegicus [2] = assay: Anticonvulsant activity was measured in rats through seizures induced by maximal electroshock (MES) tests by oral administration of drug after 1 hour.; assay type: functional; how it was run: as §1
Rattus norvegicus [3] = assay: Effective dose required to assure anticonvulsant protection in 50% of rats dosed orally by scPTZ test.; assay type: functional; details: po
How it was run: (§2)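 Rats dosed orally; ED50 is the dose giving anticonvulsant protection in 50% of animals in the MES or scPtz test. TD50 is the minimal neurotoxic dose in 50% of animals. Time to peak effect was also determined.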

Rattus norvegicus [4] = assay: Anticonvulsant activity was measured in rats through seizures induced by maximal electroshock (MES) tests by oral administration of drug after 15 minutes.; assay type: functional; how it was run: as §1
Rattus norvegicus [5] = assay: Anticonvulsant activity was measured in rats through seizures induced by maximal electroshock (MES) tests by oral administration of drug after 4 hours.; assay type: functional; how it was run: as §1
Mus musculus [6] = assay: Anticonvulsant activity in mice through seizures induced by subcutaneous pentylenetetrazole (scPTZ) tests after ip administration at a concentration of 300 mg/kg after 4 hours; Inactive; assay type: functional, organism-based; set-up: dose 300 mg/kg
Mus musculus [7] = assay: Neurotoxicity by rotarod test after intraperitoneal administration at a concentration of 300 mg/kg after 30 minutes; active; assay type: functional, organism-based; set-up: dose 300 mg/kg
Rattus norvegicus [8] = assay: Anticonvulsant activity was measured in rats through seizures induced by maximal electroshock (MES) tests by oral administration of drug after 2 hours.; assay type: functional; how it was run: as §1
Mus musculus [9] = assay: Anticonvulsant activity in mice through seizures induced by maximal electroshock (MES) tests after intraperitoneal administration at a concentration of 100 mg/kg after 30 min; active; assay type: functional, organism-based; set-up: dose 100 mg/kg
Mus musculus [10] = assay: Neurotoxicity determined by rotarod test after intraperitoneal administration at a concentration of 300 mg/kg after 4 hours; Inactive; assay type: functional, organism-based; set-up: dose 300 mg/kg
Mus musculus [11] = assay: Anticonvulsant activity in mice through seizures induced by subcutaneous pentylenetetrazole (scPTZ) tests after ip administration at a concentration of 300 mg/kg after 30 min; Inactive; assay type: functional, organism-based; set-up: dose 300 mg/kg
Mus musculus [12] = assay: Anticonvulsant activity in mice through seizures induced by maximal electroshock (MES) tests after ip administration at a concentration of 300 mg/kg after 4 hours; active; assay type: functional, organism-based; set-up: dose 300 mg/kg
[13] = dose eliciting minimal neurological toxicity in 50% of animals.; assay type: organism-based; details: rat, in vivo
Mus musculus [14] = assay: Neurotoxicity by rotarod test after intraperitoneal administration at a concentration of 300 mg/kg after 30 minutes; Inactive; assay type: functional, organism-based; set-up: dose 300 mg/kg
Mus musculus [15] = assay: Anticonvulsant activity in mice through seizures induced by maximal electroshock (MES) tests after ipb administration at a concentration of 300 mg/kg after 4 hours.; Inactive; assay type: functional, organism-based; set-up: dose 300 mg/kg
Mus musculus [16] = assay: Anticonvulsant activity in mice through seizures induced by sc pentylenetetrazole (intraperitoneal administration at a concentration of 300 mg/kg after 4 hours; Inactive; assay type: functional, organism-based; set-up: dose 300 mg/kg
Mus musculus [17] = assay: Anticonvulsant activity in mice through seizures induced by maximal electroshock (MES) tests after ip administration at a concentration of 100 mg/kg after 30 min; Inactive; assay type: functional, organism-based; set-up: dose 100 mg/kg
Mus musculus [18] = assay: Anticonvulsant activity in mice through seizures induced by maximal electroshock (MES) tests after ip administration at a concentration of 100 mg/kg after 30 min; active; assay type: functional, organism-based; set-up: dose 100 mg/kg
Mus musculus [19] = assay: Anticonvulsant activity in mice through seizures induced by maximal electroshock (MES) tests after ip administration at a concentration of 300 mg/kg after 4 hours; Inactive; assay type: functional, organism-based; set-up: dose 300 mg/kg
Mus musculus [20] = assay: Anticonvulsant activity in mice through seizures induced by sc pentylenetetrazole (intraperitoneal administration at a concentration of 300 mg/kg after 30 min; Inactive; assay type: functional, organism-based; set-up: dose 300 mg/kg
Mus musculus [21] = assay: Anticonvulsant activity in mice through seizures induced by maximal electroshock (MES) tests after ip administration at a concentration of 300 mg/kg after 4 hour; Active; assay type: functional, organism-based; set-up: dose 300 mg/kg
Mus musculus [22] = assay: Anticonvulsant activity in mice through seizures induced by scpentylenetetrazol (intraperitoneal administration at a concentration of 300 mg/kg after 4 hours; Inactive; assay type: functional, organism-based; set-up: dose 300 mg/kg
Rattus norvegicus [23] = assay: Toxicity screening in rats dosed orally with the compound; No toxicity; assay type: organism-based; details: in vivo, po
Mus musculus [24] = assay: Anticonvulsant activity in mice through seizures induced by subcutaneous pentylenetetrazole (scPTZ) tests after ip administration at a concentration of 300 mg/kg after 30 min; active; assay type: functional, organism-based; set-up: dose 300 mg/kg
Mus musculus [25] = assay: Anticonvulsant activity in mice through seizures induced by maximal electroshock (MES) tests after intraperitoneal administration at a concentration of 300 mg/kg after 4 hours; Inactive; assay type: functional, organism-based; set-up: dose 300 mg/kg
Mus musculus [26] = assay: Neurotoxicity by rotarod test after intraperitoneal administration at a concentration of 300 mg/kg after 30 minutes; Active; assay type: functional, organism-based; set-up: dose 300 mg/kg
Mus musculus [27] = assay: Anticonvulsant activity in mice through seizures induced by subcutaneous pentylenetetrazole (scPTZ) tests after ip administration at a concentration of 300 mg/kg after 4 hours; Active; assay type: functional, organism-based; set-up: dose 300 mg/kg
Mus musculus [28] = assay: Anticonvulsant activity in mice through seizures induced by subcutaneous pentylenetetrazole (scPTZ) tests after ip administration at a concentration of 300 mg/kg after 30 min; Active; assay type: functional, organism-based; set-up: dose 300 mg/kg
Mus musculus [29] = assay: Anticonvulsant activity in mice through seizures induced by maximal electroshock (MES) tests after ip administration at a concentration of 100 mg/kg after 30 min; Active; assay type: functional, organism-based; set-up: dose 100 mg/kg
Mus musculus [30] = assay: Neurotoxicity by rotarod test after intraperitoneal administration at a concentration of 300 mg/kg after 4 hours; Active; assay type: functional, organism-based; set-up: dose 300 mg/kg
Mus musculus [31] = assay: Anticonvulsant activity in mice through seizures induced by maximal electroshock (MES) tests after ip administration at a concentration of 300 mg/kg after 4 hours; Active; assay type: functional, organism-based; set-up: dose 300 mg/kg
Rattus norvegicus [32] = assay: Effective dose required to assure anticonvulsant protection in 50% of rats dosed orally by MES test.; assay type: functional; details: po; how it was run: as §2

O=C1NC(=O)C(c2ccccc2)(c2ccccc2)N1 [PHENYTOIN]
Activity in animals (Rattus norvegicus [1]): 100% | Activity in animals (Rattus norvegicus [2]): 100% | ED50 (Rattus norvegicus [3]): > 800 mg/kg | Activity in animals (Rattus norvegicus [4]): 100% | Activity in animals (Rattus norvegicus [5]): 25% | Activity (Mus musculus [6]): inactive | Activity (Mus musculus [7]): Active | Activity in animals (Rattus norvegicus [8]): 100% | Activity (Mus musculus [9]): Active | Activity (Mus musculus [10]): inactive | Activity (Mus musculus [11]): inactive | Activity (Mus musculus [12]): Active | TD50 [13]: > 3000 mg/kg

O=C1c2ccccc2C(=O)N1c1ccc([N+](=O)[O-])cc1Cl
Activity (Mus musculus [14]): inactive | Activity (Mus musculus [15]): inactive | Activity (Mus musculus [16]): inactive | Activity (Mus musculus [10]): inactive | Activity (Mus musculus [17]): inactive | Activity (Mus musculus [11]): inactive

Cc1c(N)cccc1N1C(=O)CCC1=O
Activity (Mus musculus [18]): Active | Activity (Mus musculus [19]): inactive | Activity (Mus musculus [14]): inactive | Activity (Mus musculus [20]): inactive | Activity (Mus musculus [16]): inactive | Activity (Mus musculus [10]): inactive

Cc1cccc([N+](=O)[O-])c1N1C(=O)c2ccccc2C1=O
Activity (Mus musculus [14]): inactive | Activity (Mus musculus [20]): inactive | Activity (Mus musculus [6]): inactive | Activity (Mus musculus [10]): inactive | Activity (Mus musculus [17]): inactive | Activity (Mus musculus [21]): Active

Cc1cccc(C)c1N1C(=O)c2ccccc2C1=O
Activity in animals (Rattus norvegicus [1]): 50% | Activity (Mus musculus [18]): Active | Activity in animals (Rattus norvegicus [4]): 50% | Activity in animals (Rattus norvegicus [5]): 50% | Activity (Mus musculus [19]): inactive | Activity (Mus musculus [14]): inactive | Activity (Mus musculus [20]): inactive | Activity (Mus musculus [22]): inactive | Toxicity (Rattus norvegicus [23]): No toxicity | Activity in animals (Rattus norvegicus [8]): 25% | Activity (Mus musculus [10]): inactive

Cc1cccnc1N1C(=O)c2ccccc2C1=O
Activity in animals (Rattus norvegicus [1]): 50% | Activity (Mus musculus [18]): Active | Activity in animals (Rattus norvegicus [2]): 50% | Activity in animals (Rattus norvegicus [4]): 25% | Activity (Mus musculus [19]): inactive | Activity (Mus musculus [7]): Active | Toxicity (Rattus norvegicus [23]): No toxicity | Activity (Mus musculus [16]): inactive | Activity in animals (Rattus norvegicus [8]): 50% | Activity (Mus musculus [10]): inactive | Activity (Mus musculus [24]): Active

COc1ccc(N2C(=O)c3ccccc3C2=O)c(OC)c1
Activity (Mus musculus [25]): inactive | Activity (Mus musculus [14]): inactive | Activity (Mus musculus [20]): inactive | Activity (Mus musculus [16]): inactive | Activity (Mus musculus [10]): inactive | Activity (Mus musculus [17]): inactive

Cc1ccc([N+](=O)[O-])cc1N1C(=O)c2ccccc2C1=O
Activity (Mus musculus [26]): Active | Activity (Mus musculus [27]): Active | Activity (Mus musculus [28]): Active | Activity (Mus musculus [29]): Active | Activity (Mus musculus [30]): Active | Activity (Mus musculus [31]): Active

Cc1c(N)cccc1N1C(=O)c2ccccc2C1=O
Activity in animals (Rattus norvegicus [1]): 100% | Activity in animals (Rattus norvegicus [2]): 100% | ED50 (Rattus norvegicus [3]): > 200 mg/kg | Activity in animals (Rattus norvegicus [4]): 100% | Activity in animals (Rattus norvegicus [5]): 100% | Activity (Mus musculus [14]): inactive | Toxicity (Rattus norvegicus [23]): No toxicity | Activity (Mus musculus [16]): inactive | Activity in animals (Rattus norvegicus [8]): 100% | Activity (Mus musculus [10]): inactive | ED50 (Rattus norvegicus [32]): 8 mg/kg | Activity (Mus musculus [29]): Active | Activity (Mus musculus [11]): inactive | Activity (Mus musculus [31]): Active | TD50 [13]: > 400 mg/kg

O=C1c2ccccc2C(=O)N1c1ccc([N+](=O)[O-])cc1
Activity (Mus musculus [19]): inactive | Activity (Mus musculus [14]): inactive | Activity (Mus musculus [20]): inactive | Activity (Mus musculus [16]): inactive | Activity (Mus musculus [10]): inactive | Activity (Mus musculus [17]): inactive
